# High-throughput results (PubChem)
# T cruzi repl = inhibitors of intracellular T. cruzi growth, primary screen, luminescence, NIH3T3 host cells; T. cruzi beta-gal in NIH3T3, 90 h; inhibition, % (test concentration not listed); AID 1885, 2009; hit rate 1.4% among 300,000;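 active = mean inhibition across valid replicates above about 55%, limit read from the data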;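 also: signal also drops with host cell toxicity which is not excluded here; 0% = plate median of DMSO wells and 100% = zero luminescence signal; higher percent means less beta-gal luminescence so fewer parasites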
#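 Incubation – ≥90 h infection period, 3 h prior cell attachment · System – NIH/3T3 fibroblasts plus reporter T. cruzi · Doses – compound pinned at 50 nL/well, DMSO · Read-out basis – percent inhibition of parasite-derived β-gal signal · Signal – luminescent β-galactosidase signal after 60 min lysis · Also added – 5000 T. cruzi trypomastigotes/well · Medium – Low-serum DMEM with 2% FBS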
# HCV NS3 hel inh = inhibitors of HCV NS3 helicase, primary screen, biochemical, Cy5 molecular beacon fluorescence; Hepatitis C virus NS3 helicase; AID 1800, 2009; NS3 helicase DNA unwinding; hit rate 0.56% among 290,000; inhibition, % at 10.9 µM;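 active = inhibition above the mean of all tested compounds plus 3 SD, set per campaign, cut at about 35% in these data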;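 also: 0% = DMSO wells and 100% = thioflavine S control wells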
#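 assay system = NS3 helicase fragment of HCV | buffer or medium = MOPS pH 6.5, MgCl2, DTT, Tween20, BSA | timing = 60 min unwinding reaction at 25 °C after ATP addition | signal = Cy5 beacon fluorescence read at start and 1 h | read-out basis = % inhibition of unwinding | control set = low DMSO, high thioflavine S at 110 µM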
# MEKK3 PB1 HTS = modulators of MEKK3-MEK5 PB1 binding, primary screen, biochemical, wildtype MEKK3, multiplex bead flow cytometry, Alexa488-MEK5. Mitogen-activated protein kinase kinase kinase 3 (Homo sapiens), Q99759. bead-based flow cytometry, Alexa488-MEK5 binding to MEKK3; actives lie on both sides; 0 = blocked by unlabeled MEK5, 100 = vehicle. binding response (% of control), % at 10 µM. hit rate 1.4% among 290,000;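 active = binding response more than 3 SD above or below the average of its plate-row segment, actives on both sides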;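 also: Alexa488 bead fluorescence after subtracting the streptavidin-only scavenger bead signal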
# Target sequence (Q99759 whole entry, looked up): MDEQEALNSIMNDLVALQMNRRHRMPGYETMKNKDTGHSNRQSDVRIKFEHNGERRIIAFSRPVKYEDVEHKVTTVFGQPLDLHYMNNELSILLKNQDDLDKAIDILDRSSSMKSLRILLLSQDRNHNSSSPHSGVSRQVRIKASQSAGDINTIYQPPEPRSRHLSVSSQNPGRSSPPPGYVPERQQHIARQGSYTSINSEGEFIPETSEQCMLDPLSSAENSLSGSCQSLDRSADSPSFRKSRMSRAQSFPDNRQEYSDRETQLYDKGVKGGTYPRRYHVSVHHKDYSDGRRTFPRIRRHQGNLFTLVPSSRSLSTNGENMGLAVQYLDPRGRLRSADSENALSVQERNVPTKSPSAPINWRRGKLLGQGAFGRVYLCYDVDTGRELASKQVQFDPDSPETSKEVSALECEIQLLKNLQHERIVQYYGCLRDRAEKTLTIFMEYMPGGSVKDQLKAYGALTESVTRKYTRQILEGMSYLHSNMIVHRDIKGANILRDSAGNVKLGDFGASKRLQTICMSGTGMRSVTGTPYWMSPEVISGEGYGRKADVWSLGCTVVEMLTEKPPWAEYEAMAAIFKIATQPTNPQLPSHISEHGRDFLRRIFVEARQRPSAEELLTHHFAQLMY
# DNA FID counter-1 = compounds displacing fluorescent DNA intercalator, primary screen, artefact control for HCV NS3 helicase inhibitor project, biochemical, FID fluorescence; inhibition, % at 7.9 µM; hit rate 0.17% among 290,000; DNA fluorescent intercalator displacement; AID 1845, 2009;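 also: 0% = vehicle and 100% = reference compound; higher means more ethidium bromide displaced from hairpin DNA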
# MEKK2wt PB1 HTS = modulators of MEK5 binding to wildtype MEKK2, primary screen, biochemical, multiplex bead flow cytometry, Alexa488-MEK5; Alexa488-MEK5 binding to MEKK2 WT; actives lie on both sides; binding response (% of control), % at 10 µM; hit rate 1.1% among 290,000; AID 1531, 2009; in the data active = binding response below about 67% or above about 130%
# MEKK2mut PB1 HTS = MEK5 binding signal on mutant MEKK2 PB1, primary screen, biochemical, multiplex bead flow cytometry, Alexa488-MEK5 | Alexa488-MEK5 binding to MEKK2 mutant | percent response, % at 10 µM | hit rate 0.35% among 290,000; in the data active = percent response above about 24%, passing the limit was not always enough
# NS3 helicase cf = HCV NS3 helicase inhibitors, retest, confirmation, biochemical, Cy5 molecular beacon fluorescence, triplicate; hit rate 31% among 1,600; AID 1943, 2009; shares compounds with HCV NS3 hel inh; inhibition, % at 10.9 µM; NS3 helicase DNA unwinding;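 active = inhibition above the mean of all tested compounds plus 3 SD, cutoff set per campaign, cut at about 36% in these data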
# DNA FID counter-2 = compounds displacing fluorescent DNA intercalator, artefact control for HCV NS3 helicase inhibitor project, biochemical, FID fluorescence, triplicate; hit rate 4% among 1,600; DNA fluorescent intercalator displacement; shares compounds with HCV NS3 hel inh; inhibition, % at 7.9 µM;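 also: 0% = vehicle and 100% = reference compound; higher means more displacement of ethidium bromide from the DNA hairpin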
# FID counter DR = compounds displacing fluorescent intercalator from DNA, dose response, counter-screen for HCV NS3 helicase inhibitor project, biochemical, fluorescence; 120 tested, under 10 active; IC50, µM; fluorescent intercalator displacement from DNA; shares compounds with HCV NS3 hel inh; call rule not given here
# The depositor's hits bear a star; . = no result shown. In the library only some 4.1% were active in any assay of this set; here they are far more common. Rule as the data show it, unless noted: active = inhibition above about 37%; inactive = the rest.
SMILES,T cruzi repl,HCV NS3 hel inh,MEKK3 PB1 HTS,DNA FID counter-1,MEKK2wt PB1 HTS,MEKK2mut PB1 HTS,NS3 helicase cf,DNA FID counter-2,others
CC(C)C[C@H](NC(=O)[C@H](Cc1ccccc1)n1c(=O)[nH]c2ccccc2c1=O)C(=O)N1CCC[C@@H]1C(=O)O,-8.0,39.0*,100.0,-24.2,98.0,-2.0,-20.8,-22.8,
CCOc1ccc(-n2c(C)cc(/C=C3/C(=N)N4C(=NC3=O)SN=C4S(C)(=O)=O)c2C)cc1,-3.9,37.9*,98.0,-34.3,90.0,-6.0,83.7*,-8.9,
Cn1c(SCc2ccccc2C#N)nnc1-c1ccncc1,-21.6,5.5,104.0,-4.7,105.0,3.0,.,.,
CCCOC1CCCN(C(=O)CCc2nnc(CCCCc3ccccc3)o2)C1 (stereo not drawn),0.8,0.1,104.0,-43.8,102.0,1.0,.,.,
CCCn1c(C(O)c2cccc(OC)c2)nc2ccccc21 (stereo not drawn),3.3,41.9*,103.0,-17.9,98.0,2.0,-15.8,0.1,
Nc1ccc(C(CC(=O)O)n2cccc2)cc1 (stereo not drawn),-12.4,52.0*,118.0,-24.7,102.0,-1.0,-27.6,5.6,
Cc1ccc(C(=O)N2CCCC(CCC(=O)NCc3ccccc3F)C2)cn1 (stereo not drawn),-8.7,8.2,101.0,-17.5,103.0,2.0,.,.,
COc1cc(/C=N/NC(=O)c2nonc2N)cc(OC)c1OC,-4.7,39.4*,104.0,-5.6,100.0,0.0,-1.7,7.3,
CCn1c(CNC(=O)c2cccc(C)c2)nnc1SCC(=O)NC1CCCCC1C (stereo not drawn),-3.4,64.5*,108.0,-29.9,110.0,8.0,-5.0,-26.6,
Cc1cccc(NC(=O)C2CCCN2S(=O)(=O)c2ccc(Cl)cc2)n1 (stereo not drawn),-2.3,-2.0,105.0,-21.9,111.0,8.0,.,.,
COC(=O)c1ccccc1Oc1ccc(NC(=O)CCCl)cc1,-0.9,-7.9,102.0,-6.4,92.0,-7.0,.,.,
CCN1CCN(Cc2ccc(C(=O)Nc3ccc(C)c(NCc4cnc(NC(=O)OC)cn4)c3)cc2C(F)(F)F)CC1,-12.8,-97.2,105.0,22.3,123.0,6.0,.,.,
Cc1sc2c(c1C)C(O)=C(C(=O)Nc1ccccc1)S(=O)(=O)N2C,-7.1,43.9*,68.0,-18.1,74.0,-27.0,59.5*,-4.2,
O=C(CCl)Nc1nc(-c2ccco2)c(-c2ccco2)s1,-39.6,60.9*,94.0,3.2,93.0,-2.0,63.3*,35.8,FID counter DR=>79.4
Cc1ccc(-n2nc(C)c3c2OC(N)=C(C#N)C3c2ccoc2)cc1 (stereo not drawn),-9.5,45.5*,101.0,-11.6,95.0,-1.0,-18.4,18.0,
CCCOc1ccc(/C=c2\sc3nc(-c4ccco4)nn3c2=O)cc1OCC,.,42.3*,.,-18.9,.,.,-12.4,-2.1,
O=C(Nc1cc(-c2ccccc2)sc1C(=O)O)c1cccc(F)c1,-2.2,38.7*,99.0,13.7,101.0,-6.0,45.6*,18.4,
O=c1[nH]c(/C=C/c2cccc3ccccc23)nc2ccccc12,-20.3,4.8,99.0,-16.1,95.0,1.0,.,.,
c1ccc(CNCc2ccco2)cc1,2.4,0.5,101.0,-0.7,101.0,1.0,.,.,
COC(=O)[C@@H](c1ccccc1)N(C)S(=O)(=O)c1cccc(S(=O)(=O)N(C)[C@@H](C(=O)OC)c2ccccc2)c1,46.7,-24.1,102.0,-33.2,102.0,-2.0,.,.,
CC(C)CNC(=O)c1cc(S(=O)(=O)N2CCOCC2)ccc1N1CCCC1,-1.0,-0.9,98.0,-9.7,98.0,5.0,.,.,
C(=C\c1ccco1)/c1ccc2ccccc2n1,-0.6,42.0*,71.0,-11.5,73.0,-16.0,5.9,6.8,
CNC(=O)COC(=O)c1ccc(NC(=O)CC#N)cc1,-12.2,-1.3,106.0,-5.7,105.0,3.0,.,.,
O=C(O)CCN1C(=O)/C(=C2\C(=O)N(Cc3ccccc3Cl)c3ccccc32)SC1=S,-15.7,44.0*,105.0,-18.9,105.0,2.0,90.8*,4.1,FID counter DR=>79.4
O=C(O)c1ccc(-c2ccc(/C=c3/sc4nc5ccccc5n4c3=O)o2)cc1Cl,-11.4,63.3*,100.0,-8.8,95.0,-3.0,60.1*,24.0,
SMILES,T cruzi repl,HCV NS3 hel inh,MEKK3 PB1 HTS,DNA FID counter-1,MEKK2wt PB1 HTS,MEKK2mut PB1 HTS,NS3 helicase cf,DNA FID counter-2,others
Cn1c(SCc2n[nH]c(=S)n2-c2ccccc2)nnc1-c1ccccc1,-0.8,46.8*,96.0,-7.2,100.0,-2.0,-5.2,-2.9,
COc1ccc(C(CNC(=O)c2oc3ccc(OC)cc3c2C)N2CCCC2)cc1 (stereo not drawn),17.2,.,.,.,.,.,.,.,
O=S(=O)(NC1CCCCC1)c1ccc(Cl)s1,12.1,51.7*,98.0,-3.9,99.0,2.0,0.1,6.4,
O=C(CSc1ccc(-c2ccco2)nn1)c1cccc([N+](=O)[O-])c1,1.2,37.9*,100.0,-11.4,100.0,-1.0,-8.7,16.2,
O=C(NN1C(=O)C2C3c4ccccc4C(c4ccccc43)C2C1=O)C1CC1 (stereo not drawn),-7.2,5.6,102.0,0.6,102.0,-7.0,.,.,
O=C1NC(=Nc2ccccc2)S/C1=C\C=C\c1ccco1,-13.6,43.8*,105.0,-10.7,96.0,0.0,3.0,-1.6,
O=C(NC1CCOc2ccccc21)c1ccc(Cl)nc1 (stereo not drawn),2.9,-3.0,99.0,-3.5,101.0,-5.0,.,.,
O=C(O)c1cc(N/N=C/C=C/c2ccccc2[N+](=O)[O-])ccc1Cl,5.2,43.1*,97.0,-22.0,94.0,-4.0,51.9*,-2.7,
Cc1ccc(N2C(=O)CC(N(O)C3CC(=O)N(c4ccc(C)cc4)C3=O)C2=O)cc1 (stereo not drawn),3.6,37.5*,90.0,-29.8,93.0,-6.0,-14.2,-11.9,
CCC(=O)N(C)CCc1cc2c(c(OC)c1/C=N/NC(=O)c1ccccc1O)OCO2,-3.5,14.7,119.0,-8.3,108.0,1.0,.,.,
Cc1nn(-c2ccccc2)c2nc(-c3ccco3)cc(C(=O)O)c12,-5.1,42.4*,101.0,-3.3,104.0,-1.0,66.6*,-8.9,
